This passage reports IC50 results from ChEMBL document CHEMBL1141666, “Synthesis of novel substituted 1,3-diaryl propenone derivatives and their antimalarial activity in vitro” (Eur J Med Chem, 2008).

Molecules are shown by their SMILES. In brackets after ≈: the same amount, converted by molar mass.

The test relates to Plasmodium falciparum. Briefly: Antimalarial activity against asexual blood stage of Plasmodium falciparum 3D7 after 48 hrs by candle jar method. In kind it is functional, organism-based. Particulars: 3D7, 48 h. In outline: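 Asexual blood-stage parasites grown in B+ human erythrocytes, RPMI-1640 with 10% heat-inactivated pooled compatible serum; exposed to graded compound concentrations in triplicate, 48 h, 37 °C. Percent parasitemia inhibition versus controls from Giemsa-stained thin smears; IC50 from concentration-response curve.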
The compound `O=C(/C=C/c1ccc(Cl)cc1)c1ccc(N2CCCCC2)cc1` registered a concentration for half-maximal inhibition (IC50) of 5.15 µg/mL (≈ 15.8 µM).

Consider `O=C(/C=C/c1ccc(Cl)cc1)c1ccc(N2CCCC2)cc1`, for which it took 6.01 µg/mL (≈ 19.3 µM) to reach half-maximal inhibition (IC50).

`O=C(/C=C/c1ccc(Cl)cc1)c1ccc(-n2cccn2)cc1` displayed an IC50 of 7.76 µg/mL (≈ 25.1 µM).

`O=C(/C=C/c1ccc(Cl)cc1)c1ccc(-n2ccnc2)cc1` gave an IC50 of 8.26 µg/mL (≈ 26.8 µM).

As for `O=C(/C=C/c1ccc(Cl)cc1)c1ccc(-n2cncn2)cc1`, it took 1.52 µg/mL (≈ 4.91 µM) to reach half-maximal inhibition (IC50).

As for `COc1ccc(/C=C/C(=O)c2ccc(-n3nnc4ccccc43)cc2)cc1`, the half-inhibitory concentration (IC50) worked out at 6.8 µg/mL (≈ 19.1 µM).

Turning to `COc1cc(/C=C/C(=O)c2ccc(N3CCCCC3)cc2)cc(OC)c1OC`, the midpoint of inhibition, the IC50, lay at 7.16 µg/mL (≈ 18.8 µM).

Take `COc1cc(/C=C/C(=O)c2ccc(N3CCOCC3)cc2)cc(OC)c1OC`: the IC50 amounted to 4.6 µg/mL (≈ 12 µM).

The compound `COc1cc(/C=C/C(=O)c2ccc(-n3cncn3)cc2)cc(OC)c1OC` showed an IC50 of 8.03 µg/mL (≈ 22 µM).

On to `O=C(/C=C/c1ccc(Cl)cc1)c1ccc(-n2cccc2)cc1`, for which inhibition was half-maximal at 2.93 µg/mL (≈ 9.52 µM) (IC50). This IC50 lies about 2.7-fold lower than the previous one.

As to `COc1ccc(/C=C/C(=O)c2ccc(-n3cccn3)cc2)cc1`, the half-inhibitory concentration (IC50) worked out at 12.3 µg/mL (≈ 40.5 µM).

Turning to `O=C(/C=C/c1ccc(Cl)cc1)c1ccc(N2CCOCC2)cc1`, inhibition was half-maximal at 9.1 µg/mL (≈ 27.8 µM) (IC50).

As to `COc1cc(/C=C/C(=O)c2ccc(-n3cccn3)cc2)cc(OC)c1OC`, the half-maximal inhibitory concentration (IC50) turned out to be 6 µg/mL (≈ 16.5 µM).

Compound `O=C(/C=C/c1ccc(Cl)cc1)c1ccc(-n2nnc3ccccc32)cc1` gave a half-maximal inhibitory concentration (IC50) of 2.5 µg/mL (≈ 6.95 µM). Against the preceding compound, the IC50 is about 2.4-fold lower.
